Source: ChEMBL document CHEMBL1154045, “In vitro and in vivo anticancer activity of 2-deacetoxytaxinine J and synthesis of novel taxoids and their in vitro anticancer activity” (Eur J Med Chem, 2009)
pIC50: −log10 of the molar value. Active and inactive are the calls of the source. The rule behind the calls is not given here.

Experiments:
[1] = tested on: MCF7; assay: Anticancer activity against estrogen-positive human MCF7 cells after 18 hrs by MTT assay; format: functional, cell-based; settings: MCF7, 18 h
In short: (§1)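 MTT assay: 1 × 10⁴ cells/well seeded in DMEM with 10% FBS and held 24 h at 37 °C in a CO₂ incubator. Compounds were diluted in culture medium and added alongside a vehicle control. After 18 h of exposure, MTT (5 mg/mL stock) was added and plates were incubated a further 4 h.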

[2] = tested on: MDA-MB-231; assay: Anticancer activity against estrogen-receptor-negative human MDA-MB-231 cells after 18 hrs by MTT assay; format: functional, cell-based; settings: MDA-MB-231, 18 h; in short: as §1
[3] = tested on: HEK293; assay: Cytotoxicity against HEK293 cells after 18 hrs by MTT assay; format: cell-based; settings: Homo sapiens, HEK293, 18 h; in short: as §1
[4] = tested on: Rattus norvegicus; assay: Antitumor activity against DMBA-induced mammary tumor in Sprague-Dawley rat assessed as tumor regression at 10 mg/kg, po administered for 30 days; format: functional, organism-based; parameters: dose 10 mg/kg
[5] = tested on: A2780 ADR; assay: Reversal of P-gp-mediated multidrug resistance in human 2780AD cells assessed as vincristine accumulation; format: cell-based

Structure (SMILES)	pIC50 [1]	pIC50 [2]	pIC50 [3]	Activity [4]	Activity [5] [%]
CC(=O)O[C@H]1C(=O)[C@@]2(C)[C@H]([C@H](OC(=O)c3ccccc3)[C@]3(O)C[C@H](OC(=O)[C@H](O)[C@@H](NC(=O)c4ccccc4)c4ccccc4)C(C)=C1C3(C)C)[C@]1(OC(C)=O)CO[C@@H]1C[C@@H]2O [PACLITAXEL]			4.37		
C=C1[C@@H](OC(=O)c2cccnc2)C[C@H](OC(C)=O)[C@]2(C)[C@@H]1C[C@@H]1C[C@H](OC(C)=O)C(C)=C([C@@H](OC(C)=O)[C@@H]2OC(C)=O)C1(C)C	< 4.30	< 4.30	< 4.30		
C=C1[C@H]2C[C@@H]3C[C@H](OC(C)=O)C(C)=C([C@@H](OC(C)=O)[C@H](OC(C)=O)[C@]2(C)[C@@H](OC(C)=O)C[C@@H]1O)C3(C)C	< 4.30	< 4.30	< 4.30		
C=C1[C@@H](OC(=O)[C@@H](O)[C@H](O)c2ccccc2)C[C@H](OC(C)=O)[C@]2(C)[C@@H]1C[C@@H]1C[C@H](OC(C)=O)C(C)=C([C@@H](OC(C)=O)[C@@H]2OC(C)=O)C1(C)C	< 4.30	4.89	< 4.30		
C=C1[C@@H](OC(=O)/C=C/c2cccnc2)C[C@H](OC(C)=O)[C@]2(C)[C@@H]1C[C@@H]1C[C@H](OC(C)=O)C(C)=C([C@@H](OC(C)=O)[C@@H]2OC(C)=O)C1(C)C	4.47	< 4.30	< 4.30		
COc1ccc(CCN(C)CCCC(C#N)(c2ccc(OC)c(OC)c2)C(C)C)cc1OC (stereo not given)					254
C=C1[C@@H](OC(=O)CCc2cccnc2)C[C@H](OC(C)=O)[C@]2(C)[C@@H]1C[C@@H]1C[C@H](OC(C)=O)C(C)=C([C@@H](OC(C)=O)[C@@H]2OC(C)=O)C1(C)C	4.41	< 4.30	< 4.30		

Continued, in another order:

pIC50 [1]	pIC50 [2]	Structure (SMILES)	pIC50 [3]	Activity [4]	Activity [5] [%]
4.92	4.62	CC/C(=C(\c1ccccc1)c1ccc(OCCN(C)C)cc1)c1ccccc1 [TAMOXIFEN]			
4.82	4.70	C=C1[C@@H](OC(=O)CCc2ccccc2)C[C@H](OC(C)=O)[C@]2(C)[C@@H]1C[C@@H]1C[C@H](OC(C)=O)C(C)=C([C@@H](OC(C)=O)[C@@H]2OC(C)=O)C1(C)C	5.00		
4.55	< 4.30	C=C1[C@@H](OC(=O)Cc2ccccn2)C[C@H](OC(C)=O)[C@]2(C)[C@@H]1C[C@@H]1C[C@H](OC(C)=O)C(C)=C([C@@H](OC(C)=O)[C@@H]2OC(C)=O)C1(C)C	< 4.30		
4.70	5.00	C=C1[C@@H](OC(=O)/C=C/c2ccccc2)C[C@H](OC(C)=O)[C@]2(C)[C@@H]1C[C@@H]1C[C@H](OC(C)=O)C(C)=C([C@@H](OC(C)=O)[C@@H]2OC(C)=O)C1(C)C	< 4.30	Active	266
